# Results as given in the RNAGym collection of RNA variant scans (doi:10.1126/science.aae0568).
# Fewer inactive variants are shown than the library holds.
# B1: tRNA (parent)
# chain: GUUCCGUUGGCGUAAUGGUAACGCGUCUCCCUCCUAAGGAGAAGACUGCGGGUUCGAGUCCCGUACGGAACG
# Variants of: B1
# Test: yeast fitness relative to wild type (ratio to wild type); higher = fitter; tRNA-Arg(CCU), competitive growth, 37 C, YPD
# How it was run: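 Start and end populations of a pooled competition were compared by 100-nucleotide paired-end sequencing of gene amplicons. The Saccharomyces cerevisiae strains carried tRNA-Arg(CCU) gene variants at the native genomic locus, synthesised with a 3% per-site mutation rate at 69 sites, and competed in YPD at 37°C for 24 hours in six parallel replicates. Darwinian fitness relative to wild type was based on the change in genotype frequencies. Genotypes required ≥ 100 starting reads, and estimates < 0.5 were set to 0.5.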
row,Variant,yeast fitness
1,C5G C30G G67A A70U,≤ 0.5
2,C5G C30U A36U G51C,≤ 0.5
3,C5G C30U A40G C55U,≤ 0.5
4,C5G C30U C31G,0.79
5,C5G C30U C31G C46U,≤ 0.5
6,C5G C30U G50C,≤ 0.5
7,C5G C30U G67C,0.938
8,C5G C30U U32A C49G,≤ 0.5
9,C5G C30U U32C G44C,≤ 0.5
10,C5G C30U U47A G51A A57G,≤ 0.5
11,C5G C31A,0.79
12,C5G C31A A36C A43C C55G,1.06
13,C5G C31A A37C G48A G58C G68C,≤ 0.5
14,C5G C31A A45U,0.584
15,C5G C31A C66G,≤ 0.5
16,C5G C31G,0.824
17,C5G C31G A42U,0.623
18,C5G C31G A57C,0.502
19,C5G C31U A36C G38A,0.557
20,C5G C31U A37G,0.592
21,C5G C31U C33U A57U,≤ 0.5
22,C5G C31U C49G,0.576
23,C5G C31U G52A,0.612
24,C5G C31U U32C,0.659

row,Variant,yeast fitness
1,C5G C33A A37C C61U C62A,≤ 0.5
2,C5G C33A C34G G50A,≤ 0.5
3,C5G C33A U64A,≤ 0.5
4,C5G C33G A40U,≤ 0.5
5,C5G C33G A40U A65C,≤ 0.5
6,C5G C34A A36C A42G,≤ 0.5
7,C5G C34A A36U G51C G56A,0.797
8,C5G C34A C49U,≤ 0.5
9,C5G C34A G39C G52A G58A,0.532
10,C5G C34G C46U C49U,≤ 0.5
11,C5G C34G C49U G50A,≤ 0.5
12,C5G C34G C61A,≤ 0.5
13,C5G C34G C62U,0.531
14,C5G C46G C49G C62A,≤ 0.5
15,C5G C46U A57C,0.552
16,C5G C46U U53A,0.529
17,C5G C49A,0.624
18,C5G C49A G63A,≤ 0.5
19,C5G C49A U64C,0.621
20,C5G C49G,0.84
21,C5G C49G G51A,≤ 0.5
22,C5G C49G U53A,≤ 0.5
23,C5G C55A C62U,0.546
24,C5G C55G A65C,0.531

row,Variant,yeast fitness
1,C5G C55U,0.791
2,C5G C55U A69U,≤ 0.5
3,C5G C61A C62U A65U A69C,≤ 0.5
4,C5G C61A G63C,≤ 0.5
5,C5G C61G A65C,≤ 0.5
6,C5G C61G A69G,≤ 0.5
7,C5G C61U A69C,≤ 0.5
8,C5G C61U A69U,0.775
9,C5G C61U U64G,0.87
10,C5G C62A,0.697
11,C5G C62G A65U,≤ 0.5
12,C5G C62G U64A,≤ 0.5
13,C5G C62U,0.79
14,C5G C66A A69G A70C,≤ 0.5
15,C5G C66A A69U,0.574
16,C5G C66G,0.781
17,C5G G6A,0.659
18,C5G G6A A15G,≤ 0.5
19,C5G G6A C29G,0.533
20,C5G G6A C29U C31G C33G G38A U59G,≤ 0.5
21,C5G G6A C29U C33G G38A U59G,0.562
22,C5G G6A C30G,≤ 0.5
23,C5G G6A G50C,0.608
24,C5G G6A U26C G52A,0.619

row,Variant,yeast fitness
1,C5G G6C A15G C62U A65C,0.6
2,C5G G6C C34U G38C,0.749
3,C5G G6C C49A,≤ 0.5
4,C5G G6C G38C G58U,0.551
5,C5G G6C G48A,1.06
6,C5G G9A C27G,0.544
7,C5G G9A G25C C27U G56A,0.6
8,C5G G9C A20U A21G C24G C27G,0.577
9,C5G G9C A20U A21G C24G C27G G68A,≤ 0.5
10,C5G G9C A36G C46U,≤ 0.5
11,C5G G9C A40C G58A,≤ 0.5
12,C5G G9C A40U C66G,≤ 0.5
13,C5G G9C A42G,≤ 0.5
14,C5G G9C A43G,0.667
15,C5G G9C A43G A69G,≤ 0.5
16,C5G G9C A65U,0.555
17,C5G G9C G58C,≤ 0.5
18,C5G G9C G67A,≤ 0.5
19,C5G G9C U13C A21G,≤ 0.5
20,C5G G9C U47C A65U,≤ 0.5
21,C5G G10A,0.804
22,C5G G10A A37C G56A,0.567
23,C5G G10A A42G C55U A70C,≤ 0.5
24,C5G G10A C11G U16G C33G C66U,≤ 0.5

row,Variant,yeast fitness
1,C5G G10A C22U A37C G56A,≤ 0.5
2,C5G G10A C33U A65C G68C,0.55
3,C5G G10C A43U U54C,≤ 0.5
4,C5G G10C C29A,≤ 0.5
5,C5G G10C G52A U54A C60G,0.629
6,C5G G10C U13G A37C G56A A65U,0.64
7,C5G G10C U35G G50A C55U A69C,0.607
8,C5G G12A,0.932
9,C5G G12A C22A U26C C33G U64A G67C,≤ 0.5
10,C5G G12A C49G G68C,≤ 0.5
11,C5G G12A U28A A65G,0.703
12,C5G G12C A45C C46U C55U C62U,≤ 0.5
13,C5G G12C C24A C33G C49G A65G,0.573
14,C5G G12C C49U,0.584
15,C5G G12C C49U A65C,0.726
16,C5G G12C G18A C24U C29U A36G A69C,≤ 0.5
17,C5G G17A A20C,≤ 0.5
18,C5G G17A A20C C49G,0.551
19,C5G G17A A20C C49G A69C,≤ 0.5
20,C5G G17A A20C G38A G58C C66U,≤ 0.5
21,C5G G17A C33U A37C A65C,≤ 0.5
22,C5G G17A C46G,0.538
23,C5G G17A C62A,≤ 0.5
24,C5G G17C A43U A69C,0.596

row,Variant,yeast fitness
1,C5G G17C A45G C46U,≤ 0.5
2,C5G G17C C55U,≤ 0.5
3,C5G G17C G25A A40C U59A,0.54
4,C5G G17C G25A A70G,≤ 0.5
5,C5G G17C G50A A65U,≤ 0.5
6,C5G G17C G63A A65G,≤ 0.5
7,C5G G18A C22U,≤ 0.5
8,C5G G18A C55A,≤ 0.5
9,C5G G18C U26C U28A,≤ 0.5
10,C5G G23A A43U A65G G68A,≤ 0.5
11,C5G G23A C60U C62G,≤ 0.5
12,C5G G23A U32C C61A,≤ 0.5
13,C5G G23C,0.695
14,C5G G23C A36C,≤ 0.5
15,C5G G23C C31G C60A A70U,≤ 0.5
16,C5G G23C C33U G39A A43C,≤ 0.5
17,C5G G25A A42C G68A,≤ 0.5
18,C5G G25A A69U,0.75
19,C5G G25A A70C,0.758
20,C5G G25A C61G,0.564
21,C5G G25A G48A,0.724
22,C5G G25A G48A C61G,≤ 0.5
23,C5G G25C C46G U64G,≤ 0.5
24,C5G G25C C49U,0.689

row,Variant,yeast fitness
1,C5G G25C G44A,≤ 0.5
2,C5G G38A,0.729
3,C5G G38A A69U,0.559
4,C5G G39A,0.725
5,C5G G39A A70G,0.617
6,C5G G39A C49G C55U A57U,≤ 0.5
7,C5G G39A C49U,0.524
8,C5G G39A G52A A70G,≤ 0.5
9,C5G G41C A45U,0.583
10,C5G G41C C61U,≤ 0.5
11,C5G G44A A69U,0.646
12,C5G G44A C55G,0.527
13,C5G G44C C49U U59G,≤ 0.5
14,C5G G44C C55A,≤ 0.5
15,C5G G48A C49U,0.933
16,C5G G48A C62G A69U,0.768
17,C5G G48C A69U,0.587
18,C5G G48C C49U U54G C55U C66A,0.604
19,C5G G50A,0.835
20,C5G G50A A65G,0.587
21,C5G G50C,0.701
22,C5G G51A,0.78
23,C5G G51A G68A,≤ 0.5
